According to ChEMBL document CHEMBL2346587, “Design, synthesis, and evaluation of a water-soluble antofine analogue with high antiproliferative and antitumor activity” (Bioorg Med Chem, 2013):
Values after ≈ are worked out from the molar mass of the structure shown.

Assays:
[1] = test system: SK-HEP1; assay: Cytotoxicity against human SKHEP1 cells after 72 hrs by SRB assay; format: functional, cell-based; settings: SK-HEP1, 72 h
Procedure, shortened: (§1)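 SRB growth assay: 5 × 10^3 cells/well exposed to a concentration series for 72 h; fixed in 10% TCA 30 min at 4 °C, stained with 0.4% SRB in 1% acetic acid 30 min, dye dissolved in 10 mM Tris pH 10.0, absorbance at 515 nm. Viability relative to vehicle control; IC50 by non-linear regression; at least three experiments. A549-Pa is a paclitaxel-resistant A549 subline.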

[2] = test system: SNU-638; assay: Cytotoxicity against human SNU638 cells after 72 hrs by SRB assay; format: functional, cell-based; settings: SNU-638, 72 h; procedure, shortened: as §1
[3] = test system: HCT-15; assay: Cytotoxicity against human HCT15 cells after 72 hrs by SRB assay; format: functional, cell-based; settings: HCT-15, 72 h; procedure, shortened: as §1
[4] = Thermodynamic solubility of the compound in 1:1 mixture of phosphate buffer:ethanol; format: physicochemical
[5] = Thermodynamic solubility of the compound in phosphate buffer at pH 7.4; format: physicochemical; settings: read-out: Therm_solubility
[6] = target: ATP-dependent translocase ABCB1 (Homo sapiens, UniProt P08183); assay: Inhibition of P-gp activity in human paclitaxel-resistant A549 cells assessed as rhodamine 123 accumulation at 10 nM after 72 hrs by FACS analysis (reference value: 14.4 %); format: cell-based; parameters: scale not given: the % may be the effect or the level left; settings: a549, 72 h, 0.01 µM
Procedure, shortened: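 Paclitaxel-resistant A549-Pa cells seeded at 1 × 10^5 cells/dish, pretreated with compound for 72 h, then loaded with rhodamine-123 in culture medium at 37 °C, 5% CO2, in the dark for 90 min. Cells were trypsinized, washed twice in ice-cold PBS, and analysed immediately by flow cytometry (488 nm laser; green fluorescence through a 530 nm band-pass filter).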

[7] = test system: A549; assay: Cytotoxicity against human paclitaxel-resistant A549 cells after 72 hrs by SRB assay; format: functional, cell-based; settings: A549, 72 h; procedure, shortened: as §1
[8] = test system: A549; assay: Cytotoxicity against human A549 cells after 72 hrs by SRB assay; format: functional, cell-based; settings: A549, 72 h; procedure, shortened: as §1
[9] = test system: HCT-116; assay: Cytotoxicity against human HCT116 cells after 72 hrs by SRB assay; format: functional, cell-based; settings: HCT-116, 72 h; procedure, shortened: as §1

Chain of ATP-dependent translocase ABCB1 (P08183 whole entry): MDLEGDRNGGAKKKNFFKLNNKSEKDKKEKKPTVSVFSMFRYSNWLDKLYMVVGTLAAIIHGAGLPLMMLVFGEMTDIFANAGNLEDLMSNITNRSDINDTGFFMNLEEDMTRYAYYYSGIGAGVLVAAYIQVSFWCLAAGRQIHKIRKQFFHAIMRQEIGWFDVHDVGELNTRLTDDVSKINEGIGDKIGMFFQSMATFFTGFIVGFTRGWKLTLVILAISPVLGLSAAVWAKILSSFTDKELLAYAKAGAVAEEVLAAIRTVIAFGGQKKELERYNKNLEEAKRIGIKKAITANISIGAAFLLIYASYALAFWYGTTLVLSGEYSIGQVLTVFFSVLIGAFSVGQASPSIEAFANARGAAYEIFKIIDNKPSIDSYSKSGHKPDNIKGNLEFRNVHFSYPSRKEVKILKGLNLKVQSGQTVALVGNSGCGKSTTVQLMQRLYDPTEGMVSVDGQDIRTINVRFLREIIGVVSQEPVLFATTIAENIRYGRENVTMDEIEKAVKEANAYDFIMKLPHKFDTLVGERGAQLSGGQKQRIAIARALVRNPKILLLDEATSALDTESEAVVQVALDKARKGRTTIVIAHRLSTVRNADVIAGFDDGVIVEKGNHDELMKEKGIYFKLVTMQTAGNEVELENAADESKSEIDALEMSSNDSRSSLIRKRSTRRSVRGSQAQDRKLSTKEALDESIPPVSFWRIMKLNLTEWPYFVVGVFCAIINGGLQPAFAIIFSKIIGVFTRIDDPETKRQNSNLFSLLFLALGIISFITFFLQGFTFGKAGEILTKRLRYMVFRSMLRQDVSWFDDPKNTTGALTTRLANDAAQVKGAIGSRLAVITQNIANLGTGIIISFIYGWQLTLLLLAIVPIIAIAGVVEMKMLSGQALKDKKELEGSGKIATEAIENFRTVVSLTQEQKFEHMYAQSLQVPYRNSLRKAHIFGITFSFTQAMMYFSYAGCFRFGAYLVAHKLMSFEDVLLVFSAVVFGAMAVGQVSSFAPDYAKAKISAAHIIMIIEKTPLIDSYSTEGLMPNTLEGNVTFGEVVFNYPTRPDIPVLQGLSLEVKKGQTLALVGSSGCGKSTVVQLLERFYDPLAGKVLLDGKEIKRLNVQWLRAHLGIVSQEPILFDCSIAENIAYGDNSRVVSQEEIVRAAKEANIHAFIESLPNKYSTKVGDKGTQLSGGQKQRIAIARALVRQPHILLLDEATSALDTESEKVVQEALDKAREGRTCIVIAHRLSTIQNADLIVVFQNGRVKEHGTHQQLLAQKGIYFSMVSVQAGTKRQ

solubility thermodynamic ([4]; 1:1 mixture of phosphate buffer:ethanol, read-out: Therm_solubility) [µg/mL] | Compound | IC50 [1] [nM] | IC50 [2] [nM] | IC50 [3] [nM] | Therm_solubility ([4]; buffer) [µg/mL] | solubility thermodynamic [5] [µg/mL] | Activity [6] [%] | IC50 [7] [nM] | IC50 [8] [nM] | IC50 [9] [nM]
– | COc1ccc2c3c(c4cc(OC)c(OC)cc4c2c1)C[C@H]1CCCN1C3 [(-)-ANTOFINE] | 8 | 10 | 13 | 47 | < 1 | 37.9 | 18 | 11 | 8
– | COc1ccc2c3c(c4cc(OC)c(OC)cc4c2c1)C[C@]1(CO)CCCN1C3 | 540 | 1490 | 1420 | – | – | – | 3660 | 2270 | 800
– | COc1ccc2c3c(c4cc(OC)c(OC)cc4c2c1)CC1(C(=O)O)CCCN1C3 (racemic) | > 1000 | > 1000 | > 1000 | – | – | – | > 1000 | > 1000 | > 1000
– | COC(=O)C12CCCN1Cc1c(c3cc(OC)c(OC)cc3c3cc(OC)ccc13)C2 (racemic) | > 1000 | > 1000 | > 1000 | – | – | – | > 1000 | > 1000 | > 1000
– | COc1ccc2c3c(c4cc(OC)c(OC)cc4c2c1)CC1CCCN1C3 (racemic) [(+/-)-ANTOFINE] | 16 | 21 | 25 | – | – | – | 22 | 20 | 11
1390 (≈ 3540 µM) | COc1ccc2c3c(c4cc(OC)c(OC)cc4c2c1)CC1(CO)CCCN1C3 (racemic) | 100 | 92 | 179 | – | 656 (≈ 1670 µM) | – | 204 | 167 | 53
